This is one part of the list. The source made the active and inactive calls.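 Rule for the calls, unless noted: active = mean duplicate activation above the buffer control mean plus 5 SD of those controls; inactive = the rest.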

The text below walks through data of PubChem BioAssay.

Assay [1] concerns the target T1, Potassium voltage-gated channel subfamily E member 1 (Homo sapiens) + Potassium voltage-gated channel subfamily KQT member 1 (Homo sapiens) (UniProt P15382+P51787). Nature of the assay: KCNQ1-E1 channel activation – thallium flux, CHO-K1 KCNQ1/E1 cells, selectivity assay for KCNQ1 potentiator project, confirmation (AID 493186).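 For activation: 0% = assay buffer control and 100% = R-L3 activator control.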 As to conditions: FluxOR thallium flux, at 10 µM; stronger effect = higher value. In short, it runs like this:
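Material: CHO-K1 cells with KCNQ1/E1 / Timing: dye 90 min, compound 20 min, room temperature / Technique: kinetic thallium-sensitive FluxOR dye fluorescence / Read-out: percent activation scaled between buffer and R-L3 ratio signals / Replicates: tested in duplicate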

Assay [2] in a line: nonspecific activity in CHO-K1 cells without KCNQ1 – parental CHO cells, Tl flux, counter-screen for KCNQ1 inhibitor project (AID 588366;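 active = mean of duplicate thallium-flux fluorescence ratios in parental host cells more than 5 SD below the buffer control mean, cut at about 0.38 in these data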;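 note: ratio is peak minus minimum fluorescence divided by baseline fluorescence; actives read low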). As to conditions: parental CHO-K1, FluxOR thallium flux fluorescence ratio; at 10 µM; stronger effect = lower value; zero means no signal rise above baseline. In short, it runs like this:
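Assay system: CHO-K1 parental line without KCNQ1 | Reagent: K+/Tl+ depolarizing stimulus | Incubation: 90 min dye load, 20 min compound, room temperature | Technique: Kinetic FluxOR thallium-flux fluorescence, 10 s baseline plus 110 s | Evaluation: Peak-to-trough fluorescence change relative to baseline, duplicate mean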
In general terms: A counterscreen serves to expose hits that act by an unwanted route or on another target.

The target in assay [3] is Potassium voltage-gated channel subfamily KQT member 2 (Rattus norvegicus) (UniProt O88943). As to the kind of experiment: block of rat KCNQ2 potassium channel – cell-based, selectivity assay for KCNQ1 inhibitor project (AID 651746;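 active = mean percent inhibition of the KCNQ2 thallium signal more than 5 SD above the buffer-only control wells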). As to conditions: KCNQ2 cells, FluxOR thallium flux fluorescence, at 10 µM; stronger effect = higher value.
Potassium voltage-gated channel subfamily KQT member 2 (Rattus norvegicus), sequence (O88943 whole entry, looked up): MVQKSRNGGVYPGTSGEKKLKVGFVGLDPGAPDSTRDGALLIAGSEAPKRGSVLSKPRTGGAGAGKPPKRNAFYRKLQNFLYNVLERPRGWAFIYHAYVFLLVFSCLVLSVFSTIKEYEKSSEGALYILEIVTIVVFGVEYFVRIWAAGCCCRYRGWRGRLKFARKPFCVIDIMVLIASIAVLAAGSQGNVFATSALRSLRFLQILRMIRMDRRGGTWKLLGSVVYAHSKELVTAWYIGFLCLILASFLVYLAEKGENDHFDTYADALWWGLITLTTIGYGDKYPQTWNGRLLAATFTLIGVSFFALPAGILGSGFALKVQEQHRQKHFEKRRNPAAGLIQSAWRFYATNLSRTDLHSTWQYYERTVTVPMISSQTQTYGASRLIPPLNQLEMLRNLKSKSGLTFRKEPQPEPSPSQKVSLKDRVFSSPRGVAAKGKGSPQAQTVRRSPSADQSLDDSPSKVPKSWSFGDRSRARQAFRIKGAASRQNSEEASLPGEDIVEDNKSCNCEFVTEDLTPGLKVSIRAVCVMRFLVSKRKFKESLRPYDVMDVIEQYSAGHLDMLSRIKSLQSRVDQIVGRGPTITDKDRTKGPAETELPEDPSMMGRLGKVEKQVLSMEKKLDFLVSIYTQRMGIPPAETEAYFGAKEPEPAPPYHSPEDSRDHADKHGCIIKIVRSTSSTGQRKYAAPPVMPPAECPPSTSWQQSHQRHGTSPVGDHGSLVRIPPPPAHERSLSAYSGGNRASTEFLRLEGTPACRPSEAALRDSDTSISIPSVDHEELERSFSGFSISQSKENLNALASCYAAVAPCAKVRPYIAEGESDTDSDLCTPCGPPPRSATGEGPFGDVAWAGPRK
The target in assay [4] is T1, Potassium voltage-gated channel subfamily E member 1 (Homo sapiens) + Potassium voltage-gated channel subfamily KQT member 1 (Homo sapiens). As to the kind of experiment: block of human IKs channel complex – CHO-K1 cells, thallium flux, FluxOR, selectivity assay for KCNQ1 inhibitor project (AID 652147;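 active = mean percent inhibition of duplicate wells above the buffer-only control mean plus 3 SD of those controls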). The conditions noted are these: KCNQ1/KCNE1 cells, FluxOR thallium flux fluorescence, at 10 µM; stronger effect = higher value. In short, it runs like this: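 Probe or stimulus: depolarizing thallium/potassium stimulus, 5x stock with 12.5 mM Tl2SO4 and K2SO4. System: KCNQ1/KCNE1 potassium channel-expressing cells, plated overnight. Timing: dye 90 min and compound 20 min at room temperature. Signal: kinetic FluxOR thallium-sensitive fluorescence, 1 Hz sampling, 150 s post-stimulus.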

Assay [5] concerns the target Short transient receptor potential channel 4 (Mus musculus) (UniProt Q9QUQ5). Nature of the assay: DAMGO-gated TRPC4 membrane potential modulation – cell-based, second specificity screen, HEK293 TRPC4/mu-opioid, selectivity assay for TRPC6 inhibitor project, confirmation (AID 2776;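 active = compounds whose fluorescence signal differed from control wells by over 3 SD, either direction, in both duplicate plates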). As to conditions: HEK293 TRPC4/MOR, membrane potential dye fluorescence, at 10 µM, channel activated by saturating DAMGO dose; stronger effect = higher value.

The test system of assay [6] is transient receptor potential cation channel C4 (TRPC4), mouse. As to the kind of experiment: membrane potential change in TRPC4 cells – cell-based, HEK293 TRPC4/mu-opioid, membrane potential dye, selectivity assay for TRPC6 inhibitor project, confirmation (AID 2777;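 active = rise or fall in signal beyond 3 SD of buffer-only wells in both replicate plates, either sign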;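 note: integrated kinetic ratio of fluorescence range over baseline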). As to conditions: membrane potential fluorescence, at 10 µM.
The nature of assay [7]: parental HEK293 depolarization signal interference – cell-based, second counter screen, counter-screen for TRPC6 inhibitor project, confirmation (AID 2779;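 active = membrane potential signal moving either way by over 3 SD of the maximum-effect control, in both duplicate plates, meaning non-specific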). The conditions noted are these: parental HEK293 membrane potential dye fluorescence; at 10 µM; maximal acetylcholine challenge after compound addition.
Assay [8] in a line: nonspecific voltage dye signal in HEK293 – cell-based, parental HEK293, counter-screen for TRPC6 inhibitor project, confirmation (AID 2780;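 active = membrane potential signal shifting up or down by more than 3 SD of buffer-only wells, on both duplicate plates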;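 note: plate controls were buffer EC0 wells for no effect and acetylcholine ECmax wells for full effect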). As to conditions: parental HEK293 membrane potential dye fluorescence; at 10 µM.
Assay [9] has as its target Short transient receptor potential channel 6 (Mus musculus) (UniProt Q61143). Nature of the assay: blockers of TRPC6 cation channel activity – HEK293 cells, membrane potential dye, duplicate, confirmation (AID 488960;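 active = fluorescence ratio falls more than 5 SD below the full-stimulation control mean, in both duplicate runs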). As to conditions: ACh-evoked depolarization, at 10 µM; stronger effect = higher value.
Assay [10] has the same target. Nature of the assay: mouse TRPC6 channel activators, confirmation, HEK293 cells, membrane potential dye, duplicate (AID 488961;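 active = ratio signal rise beyond 5 SD above unstimulated control wells' mean, seen in both duplicate runs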). As to conditions: HEK293-TRPC6 membrane potential dye fluorescence, FDSS, at 10 µM; stronger effect = higher value.

T1 sequence (P51787 whole entry, looked up): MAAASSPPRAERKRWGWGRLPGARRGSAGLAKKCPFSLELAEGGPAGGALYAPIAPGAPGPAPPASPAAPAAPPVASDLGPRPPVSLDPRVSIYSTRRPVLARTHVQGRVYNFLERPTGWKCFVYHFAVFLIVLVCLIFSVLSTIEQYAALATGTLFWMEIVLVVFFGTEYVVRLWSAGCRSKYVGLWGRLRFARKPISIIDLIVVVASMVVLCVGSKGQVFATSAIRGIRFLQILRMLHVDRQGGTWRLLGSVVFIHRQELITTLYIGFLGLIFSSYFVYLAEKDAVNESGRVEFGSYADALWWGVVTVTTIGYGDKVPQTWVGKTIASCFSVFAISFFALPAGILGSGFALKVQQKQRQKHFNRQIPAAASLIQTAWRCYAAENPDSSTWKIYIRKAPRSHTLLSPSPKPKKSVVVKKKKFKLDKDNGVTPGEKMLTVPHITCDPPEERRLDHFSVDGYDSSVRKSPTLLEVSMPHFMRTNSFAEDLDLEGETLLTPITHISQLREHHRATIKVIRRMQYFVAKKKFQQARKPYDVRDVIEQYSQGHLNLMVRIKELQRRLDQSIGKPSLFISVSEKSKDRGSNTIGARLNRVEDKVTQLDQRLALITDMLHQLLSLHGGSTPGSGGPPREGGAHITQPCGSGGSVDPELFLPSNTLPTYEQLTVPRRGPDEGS
Short transient receptor potential channel 6 (Mus musculus), sequence (Q61143 whole entry, looked up): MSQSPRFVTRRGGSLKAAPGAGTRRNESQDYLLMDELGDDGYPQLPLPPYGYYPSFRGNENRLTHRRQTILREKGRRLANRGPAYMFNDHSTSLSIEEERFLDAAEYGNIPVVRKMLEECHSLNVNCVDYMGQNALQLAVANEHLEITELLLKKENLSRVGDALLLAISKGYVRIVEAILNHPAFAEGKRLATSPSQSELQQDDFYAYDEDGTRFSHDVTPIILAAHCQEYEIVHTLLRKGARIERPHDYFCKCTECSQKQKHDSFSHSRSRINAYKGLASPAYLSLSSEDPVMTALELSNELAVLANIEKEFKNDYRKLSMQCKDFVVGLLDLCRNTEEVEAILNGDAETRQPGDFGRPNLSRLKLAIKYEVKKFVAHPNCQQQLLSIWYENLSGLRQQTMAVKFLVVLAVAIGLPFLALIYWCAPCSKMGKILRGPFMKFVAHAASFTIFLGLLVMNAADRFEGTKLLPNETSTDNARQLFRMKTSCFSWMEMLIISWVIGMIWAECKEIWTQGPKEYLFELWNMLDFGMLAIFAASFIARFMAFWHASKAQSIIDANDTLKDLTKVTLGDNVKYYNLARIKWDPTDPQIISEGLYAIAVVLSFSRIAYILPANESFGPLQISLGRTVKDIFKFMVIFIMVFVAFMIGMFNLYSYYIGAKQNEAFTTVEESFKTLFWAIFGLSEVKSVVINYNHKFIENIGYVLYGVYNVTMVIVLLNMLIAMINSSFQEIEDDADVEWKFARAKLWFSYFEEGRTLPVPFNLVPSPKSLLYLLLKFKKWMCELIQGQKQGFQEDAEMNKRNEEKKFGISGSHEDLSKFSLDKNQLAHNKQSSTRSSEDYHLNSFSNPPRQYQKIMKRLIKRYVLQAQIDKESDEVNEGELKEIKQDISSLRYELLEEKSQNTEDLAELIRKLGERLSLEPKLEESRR
Short transient receptor potential channel 4 (Mus musculus), sequence (Q9QUQ5 whole entry, looked up): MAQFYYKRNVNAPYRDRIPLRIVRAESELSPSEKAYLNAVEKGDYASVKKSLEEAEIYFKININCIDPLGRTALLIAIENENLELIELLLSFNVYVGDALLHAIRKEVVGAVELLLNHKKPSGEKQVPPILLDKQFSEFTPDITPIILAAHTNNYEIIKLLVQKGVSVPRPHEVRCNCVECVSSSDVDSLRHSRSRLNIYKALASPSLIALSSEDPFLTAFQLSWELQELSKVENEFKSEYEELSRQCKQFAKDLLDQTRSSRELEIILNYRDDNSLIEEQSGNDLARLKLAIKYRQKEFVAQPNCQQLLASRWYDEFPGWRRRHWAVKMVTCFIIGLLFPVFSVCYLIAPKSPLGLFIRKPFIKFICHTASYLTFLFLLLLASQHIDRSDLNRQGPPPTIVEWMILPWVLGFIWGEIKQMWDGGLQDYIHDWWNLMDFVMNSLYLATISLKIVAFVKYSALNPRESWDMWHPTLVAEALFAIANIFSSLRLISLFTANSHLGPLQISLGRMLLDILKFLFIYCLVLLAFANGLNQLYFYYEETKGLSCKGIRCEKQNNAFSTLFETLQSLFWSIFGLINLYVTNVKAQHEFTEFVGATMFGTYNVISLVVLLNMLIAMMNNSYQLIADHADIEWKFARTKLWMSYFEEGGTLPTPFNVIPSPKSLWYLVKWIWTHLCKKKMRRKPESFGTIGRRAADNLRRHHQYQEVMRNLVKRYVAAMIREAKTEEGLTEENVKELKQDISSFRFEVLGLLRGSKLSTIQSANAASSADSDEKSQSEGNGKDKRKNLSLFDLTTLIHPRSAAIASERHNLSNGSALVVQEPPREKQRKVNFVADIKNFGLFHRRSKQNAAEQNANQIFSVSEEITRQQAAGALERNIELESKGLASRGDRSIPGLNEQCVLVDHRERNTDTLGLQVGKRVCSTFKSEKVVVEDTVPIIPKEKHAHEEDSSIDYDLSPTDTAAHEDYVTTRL

On to `Cc1ccc(OCC(=O)NNC(=S)NC(=O)C(C)(C)C)c(Br)c1`, for which the result in [1] was inactive.
For the compound `Cc1ccccc1C(=O)NNC(=S)NC(=O)c1ccc(Cl)cc1Cl`, in [1], the activation is 19.9% (active).
Regarding `COc1ccc(C(=O)NC(=S)NNC(=O)c2cccc(C)c2)cc1`, the activation in assay [1] was 31.9% (active).
Regarding `CC(C)(C)C(=O)NC(=S)NNC(=O)C(c1ccccc1)c1ccccc1`, the outcome in assay [1] was inactive.
Take `COc1ccc(C(=O)NNC(=S)NC(=O)c2ccccc2)cc1`: the activation in assay [1] is 20.5% (active).
Turning to `CC1CN(C(=O)c2ccc(NS(=O)(=O)c3ccc(C(C)(C)C)cc3)cc2)CC(C)O1` (stereo not drawn), the result in assay [1] was inactive.
For the compound `Cc1cccc(C(=O)NNC(=S)NC(=O)c2ccccc2)c1`, the activation in [1] was 46.6% (active).
With `Cc1cccc(C(=O)NC(=S)NNC(=O)c2ccccc2Cl)c1`, in [1], the result was inactive.
For `Cc1onc(-c2ccccc2)c1C(=O)NNC(=S)NC(=O)c1ccc(F)cc1`, in assay [1], the result was inactive.
Take `CCN1/C(=C\c2ccc3ccccc3[n+]2CC)Sc2cc(C)ccc21`: the fluorescence ratio (Tl flux) in [2] was 0.043 (active). The result in assay [3] and in assay [4] was inactive.
Consider `Cc1onc(-c2ccccc2)c1C(=O)NNC(=S)NC(=O)c1ccc(Br)cc1`, for which the result in assay [1] was inactive.
Regarding `CCCCC(=O)NNC(=S)NC(=O)C(c1ccccc1)c1ccccc1`, the outcome in assay [1] was inactive.
Regarding `CC(Oc1ccc(Cl)cc1)C(=O)NNC(=S)NC(=O)c1ccco1` (stereo not drawn), the activation in assay [1] is 13.8% (active).
`NC(=Nc1ccccc1)Nc1ccccc1`: the result in assay [1] was inactive.
On the same count and under the same terms, to `Cc1onc(-c2ccccc2)c1C(=O)NNC(=S)NC(=O)c1ccc(Cl)cc1Cl` belongs “inactive”.
For the compound `COc1ccc(CNC(=O)c2cc3c(=O)n4ccccc4nc3n(CC3CCCO3)c2=N)cc1` (stereo not drawn), the call in assay [5], in assay [9] and in [10] was inactive. Also, in [6], the activity change, negative = inhibition was -15.8% (active). Besides, the signal change vs control in [7] was 32% (active). The membrane potential signal change in [8] is -176% (active).
